Several values for one entry are separate records, joined by “and”; a condition that tells them apart may be missing. Equal entries are not always repeated. Ends that are not written are not given here.
Tests used:
Jurkat T-ALL cells [1] = assay: Propidium iodide uptake, Jurkat; format: cell-based, human; details: 25 μM, 5 or 10 min
Procedure, shortened: (§1)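 Jurkat or MDA-MB-231 cells (5 × 10⁵) were exposed to test compound or vehicle. PI (10 μg/ml final) was added 5 min before flow cytometry, and mean channel fluorescence was recorded. For Jurkat, exposure lasted 5 or 10 min, with n=3.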

Jurkat cells = assay: DNA laddering; format: cell-based, human; details: 0.1-25 μM, 4 h
Procedure, shortened: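 Jurkat cells (RPMI 1640, 5% CO₂, 37°C) were exposed to test compound for 4 h, alongside medium, vehicle and 50 μM etoposide (4 h or 24 h) controls. DNA was extracted with a kit and run on a 0.8% agarose gel to look for laddering.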

[2] = tested on: MDA-MB-231 breast cancer cells; assay: Propidium iodide uptake, MDA-MB-231; format: cell-based, human
Procedure, shortened: as §1

[3] = tested on: leukemia cells (Jurkat, THP-1); format: cell-based, human; details: read-out: IC50 toward leukemia cells
Jurkat T leukemia cells = assay: MTT cytotoxicity assay, Jurkat cells; format: cell-based, human; details: for effect of pan-caspase inhibitor BOC-D-FMK on induced cell death: BOC-D-FMK 40 μM
[4] = MTT cytotoxicity assay, Jurkat cells; format: cell-based, human; details: % Cytotoxicity, Jurkat, MTT, 24 h, mean ± SEM
[5] = tested on: MDA-MB-231 breast cancer cells; assay: MTT cytotoxicity assay, MDA-MB-231 cells; format: cell-based, human; details: read-out: IC50 in MDA-MB-231 breast cancer cells; C-terminal amide form
[6] = MTT cytotoxicity assay, MDA-MB-231 cells; format: cell-based, human; details: % Cytotoxicity, MTT, 24 h, mean ± SEM
[7] = Calcein leakage from large unilamellar vesicles; details: 20 min; for calcein leakage (membrane disruption) from LUVs: LUVs of 100% anionic lipid POPS; for calcein leakage from LUVs as lipid composition became less negatively charged: greater proportion of zwitterionic lipid POPC
Procedure, shortened: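 LUVs were made from POPC/POPS films (1 mg total lipid) hydrated in 10 mM Tris, 150 mM NaCl, 1 mM EDTA, pH 7.4, with 70 mM calcein. Suspensions were freeze-thawed five times, extruded 15 times through 100 nm filters, and cleared of free dye on Sephadex G-50. Vesicles were diluted to 10 μM final lipid, given peptide at set peptide:lipid molar ratios and held ~20 min at room temperature. Ex 490/em 520 was read against 1% Triton X-100 and water controls. Samples were run at least in duplicate per preparation; values are the mean of three experiments ± SD.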

Jurkat T-ALL cells [8] = assay: LDH-release time course, Jurkat cells; format: cell-based, human
Procedure, shortened: (§2)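 Jurkat cells or PBMCs (density-gradient isolated from healthy donors' venous blood) were cultured at 37°C, 5% CO₂, with test compound over a time course. Supernatants taken at each time point were assayed for LDH activity with a commercial kit. Percent cytotoxicity = (E−N)/(P−N)×100, with vehicle as negative and Triton X-100 as positive control. Values are the mean of 3 independent experiments ± SEM.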

Jurkat T-ALL cells [9] = assay: Combination with chemotherapeutic agents, MTT assay 72 h; format: cell-based, human
Procedure, shortened: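 Jurkat cells in RPMI 1640 (2.5% FBS final), seeded at 5 × 10⁵ cells/ml just before treatment. Increasing concentrations of a chemotherapeutic agent, with or without test peptide fixed at 4.5 μM, for 72 h at 37°C, 5% CO₂. MTT added at […] final for the last 2 h; DMSO-solubilised formazan read at 490 nm. Percent cytotoxicity scaled between vehicle and 1% Triton X-100; mean of 3 independent experiments ± SEM.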

[10] = tested on: cancer cells and normal cells; assay: Specificity factor: IC50 in cancer cells versus normal cells; format: cell-based; details: depending on the cancer cell line and the normal cell compared
[11] = tested on: 4T1 mouse mammary carcinoma; assay: 4T1 mammary carcinoma model in BALB/c mice; format: in vivo; details: IP, gemcitabine 60 mg/kg Q7D, Mastoparan 6 mg/kg Q2D, from day 5
[12] = tested on: Paclitaxel-resistant MCF7-TX400 cells; assay: Trypan blue exclusion, MCF7 and MCF7-TX400; format: cell-based, human; details: 24 h
Procedure, shortened: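 MCF7 and paclitaxel-resistant MCF7-TX400 cells were maintained in DMEM/10% FBS at 10% CO₂ for ≤30 passages. They were cultured with or without test compound for 24 h, and viability was scored by trypan blue exclusion counts. Values are the mean of 3 independent experiments ± SEM.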

PBMCs = assay: MTT cytotoxicity assay, normal PBMCs; format: cell-based, human; details: read-out: IC50 to PBMC; normal cells (PBMC)
[13] = MTT cytotoxicity assay, normal PBMCs; format: cell-based, human; details: % Cytotoxicity, PBMCs, MTT, 24 h, mean ± SEM
[14] = MTT cytotoxicity assay, primary HMECs; format: cell-based, human; details: % Cytotoxicity, 24 h, mean ± SEM
Procedure, shortened: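 Primary HMECs (MEGM-maintained, ≤6 passages) were seeded at 2 × 10⁵ cells/ml 24 h before treatment. They were exposed for 24 h at 2.5% final FBS, 37°C, 10% CO₂. MTT ([…] final) was added for the last 2 h, with 1% Triton X-100 as the 100%-death control. Formazan was dissolved in DMSO and OD 490 read. Cytotoxicity = (E−N)/(P−N)×100 against vehicle and Triton controls; values are the mean of 3 independent experiments ± SEM.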

primary PBMCs = assay: LDH-release time course, PBMCs; format: cell-based, human
Procedure, shortened: as §2

[15] = tested on: breast cancer cells (MDA-MB-231, SKBR3, MDA-MB-468, T47D, 4T1); format: cell-based, human; mouse; details: read-out: IC50 toward breast cancer cells
HOPC myeloma cells = format: cell-based, mouse; details: read-out: IC50 toward myeloma cells
human erythrocytes = assay: Hemolysis assay; format: cell-based; details: screen of 24 short cationic peptides
Hemolysis assay = format: cell-based, human; details: % Hemolysis, human erythrocytes, 4 h, mean ± SEM
[16] = Mastoparan 4.5 μM (IC10) with vinblastine, Jurkat, MTT 72 h

Compound: CC[C@H](C)[C@H](N)C(=O)N[C@@H](CC(N)=O)C(=O)N[C@@H](CC(C)C)C(=O)N[C@@H](CCCCN)C(=O)N[C@@H](C)C(=O)N[C@@H](CC(C)C)C(=O)N[C@@H](C)C(=O)N[C@@H](C)C(=O)N[C@@H](CC(C)C)C(=O)N[C@@H](C)C(=O)N[C@@H](CCCCN)C(=O)N[C@@H](CCCCN)C(=O)N[C@H](C(=O)N[C@@H](CC(C)C)C(N)=O)[C@@H](C)CC [Mastoparan, INLKALAALAKKIL-NH2]
- PI uptake (membrane integrity) (Jurkat T-ALL cells [1]): rapid PI uptake
- DNA laddering (Jurkat cells): did not cause DNA laddering
- PI uptake (membrane integrity) [2]: rapid PI uptake
- IC50 [3]: 8 to 9.2 µM
- effect of pan-caspase inhibitor BOC-D-FMK on induced cell death (Jurkat T leukemia cells; Jurkat, MTT 24 h): not reversed
- cytotoxic potency of amidated form compared with free carboxyl form (Jurkat T leukemia cells; Jurkat, MTT 24 h): significantly more potent
- fold more potent than Mastoparan-COOH (Jurkat T leukemia cells; Mastoparan-NH2 versus Mastoparan-COOH): 8–11 fold
- IC50 (Jurkat T leukemia cells; read-out: IC50 in Jurkat T-ALL cells, C-terminal amide form): 9.1 µM
- cytotoxicity ([4]; 10 μM Mastoparan): 64 ± 7%
- cytotoxicity ([4]; 25 μM Mastoparan): 95 ± 4%
- cytotoxicity ([4]; 50 μM Mastoparan): 97 ± 1%
- IC50 [5]: 22 µM
- cytotoxicity ([6]; MDA-MB-231, 10 μM Mastoparan): 20 ± 1%
- cytotoxicity ([6]; MDA-MB-231, 25 μM Mastoparan): 62 ± 2%
- cytotoxicity ([6]; MDA-MB-231, 50 μM Mastoparan): 96 ± 1%
- calcein leakage (membrane disruption) from LUVs [7]: caused membrane disruption
- calcein leakage from LUVs as lipid composition became less negatively charged [7]: largely unchanged
- time at which cytotoxicity peaked (Jurkat T-ALL cells [8]): 8 h
- IC10 concentration (Jurkat T-ALL cells [9]; Jurkat T-ALL cells): 4.5 µM
- fold reduction of the EC50 of etoposide (Jurkat T-ALL cells [9]; Mastoparan 4.5 μM (IC10) with etoposide, Jurkat, MTT 72 h): approximately 2 fold
- increase of vinblastine-mediated cytotoxicity (Jurkat T-ALL cells [9]; [16]): 10% and ~ 10%
- ΔIC50 of vinblastine (Jurkat T-ALL cells [9]; [16]): ~ 1.2 fold
- specificity factor (selectivity index): fold-difference in the IC50 between cancer cells and normal cells [10]: 2–6 fold
- tumour growth (tumour volume and mass) in comparison to saline-treated mice [11]: not statistically significant
- toxicity to MCF7-TX400 cells compared with parental MCF7 cells [12]: as toxic
- IC50 (PBMCs): 48 µM
- cytotoxicity ([13]; 10 μM Mastoparan): 13 ± 5%
- cytotoxicity ([13]; 25 μM Mastoparan): 29 ± 7%
- cytotoxicity ([13]; 50 μM Mastoparan): 49 ± 3%
- cytotoxicity ([14]; 10 μM Mastoparan): 16 ± 1%
- cytotoxicity ([14]; 25 μM Mastoparan): 37 ± 7%
- cytotoxicity ([14]; 50 μM Mastoparan): 67 ± 14%
- time at which cytotoxicity peaked (primary PBMCs): 8 h
- IC50 [15]: 20 to 24 µM
- IC50 (HOPC myeloma cells): ~11 µM
- hemolytic activity in preliminary screen (human erythrocytes): devoid of hemolytic activity
- hemolysis (Hemolysis assay; 10 μM Mastoparan): 1 ± 1%
- hemolysis (Hemolysis assay; 25 μM Mastoparan): 2 ± 1%
- hemolysis (Hemolysis assay; 50 μM Mastoparan): 7 ± 1%

Compound: COc1cc([C@@H]2c3cc4c(cc3[C@@H](O[C@@H]3O[C@@H]5CO[C@@H](C)O[C@H]5[C@H](O)[C@H]3O)[C@H]3COC(=O)[C@H]23)OCO4)cc(OC)c1O [etoposide, reference compound]
- effect of pan-caspase inhibitor BOC-D-FMK on induced cell death (Jurkat T leukemia cells; Jurkat, MTT 24 h): significantly reduced

Compound: Nc1ccn([C@@H]2O[C@H](CO)[C@@H](O)C2(F)F)c(=O)n1 [gemcitabine, reference compound]
- tumour growth (tumour volume and mass) in comparison to saline-treated mice [11]: not statistically significant

Compound: INLKALAALAKKIL-COOH (INLKALAALAKKIL-OH) [Mastoparan-COOH, reference compound]
- calcein leakage (membrane disruption) from LUVs [7]: caused membrane disruption
- calcein leakage from LUVs as lipid composition became less negatively charged [7]: significantly reduced
